Source: ChEMBL document CHEMBL1275259, “In vitro antituberculosis activities of ACH-702, a novel isothiazoloquinolone, against quinolone-susceptible and quinolone-resistant isolates” (Antimicrob Agents Chemother, 2010)
Converted amounts (≈) assume the structure as drawn.

What was measured:
[1] = system: Mycobacterium tuberculosis; assay: Antimicrobial activity against streptomycin-resistant Mycobacterium tuberculosis isolate 8; type: functional
Summary of the method: (§1)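 Broth microdilution MIC in modified 7H10 broth (pH 6.6). Drugs dissolved in DMSO at 1 mg/ml, then serially diluted. Isolates grown 5 to 10 days at 37°C on a rotary shaker, diluted to 100 Klett units and frozen. Final inoculum about 6 × 10^4 CFU/ml (range 1.2 × 10^4 to 2.6 × 10^5). Duplicate wells, sealed, read after about 21 days at 37°C in ambient air.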

[2] = system: Mycobacterium tuberculosis; assay: Antimicrobial activity against multidrug-resistant Mycobacterium tuberculosis isolate 9; type: functional; summary of the method: as §1
[3] = system: Mycobacterium tuberculosis; assay: Antimicrobial activity against quinolone-resistant Mycobacterium tuberculosis isolate 10; type: functional; summary of the method: as §1
[4] = system: Mycobacterium tuberculosis; assay: Antimicrobial activity against quinolone-resistant Mycobacterium tuberculosis isolate 11; type: functional; summary of the method: as §1
[5] = system: Mycobacterium tuberculosis; assay: Antimicrobial activity against quinolone-resistant Mycobacterium tuberculosis isolate 12; type: functional; summary of the method: as §1
[6] = system: Mycobacterium tuberculosis; assay: Antimicrobial activity against isoniazid-resistant Mycobacterium tuberculosis isolate 15; type: functional; summary of the method: as §1
[7] = system: Mycobacterium tuberculosis; assay: Antimicrobial activity against extensively drug-resistant Mycobacterium tuberculosis isolate 16; type: functional; summary of the method: as §1
[8] = system: Mycobacterium tuberculosis; assay: Antimicrobial activity against extensively drug-resistant Mycobacterium tuberculosis isolate 17; type: functional; summary of the method: as §1
[9] = system: Mycobacterium tuberculosis; assay: Antimicrobial activity against extensively drug-resistant Mycobacterium tuberculosis isolate 18; type: functional; summary of the method: as §1
[10] = system: Mycobacterium tuberculosis; assay: Antimicrobial activity against multidrug-resistant Mycobacterium tuberculosis isolate 19; type: functional; summary of the method: as §1
[11] = system: Mycobacterium tuberculosis; assay: Antimicrobial activity against multidrug drug-resistant Mycobacterium tuberculosis isolate 20; type: functional; summary of the method: as §1
DNA gyrase subunit A [12] = molecular target: DNA gyrase subunit A (Mycobacterium tuberculosis, UniProt P9WG47, A90V); assay: Inhibition of DNA supercoiling activitysof Mycobacterium tuberculosis DNA gyrase subunit A A90V mutant
DNA gyrase subunit A [13] = molecular target: DNA gyrase subunit A (Mycobacterium tuberculosis, UniProt P9WG47, D94G); assay: Inhibition of DNA supercoiling activity of Mycobacterium tuberculosis DNA gyrase subunit A D94G mutant

Row | SMILES | MIC [1] [µg/mL] | MIC [2] [µg/mL] | MIC [3] [µg/mL] | MIC [4] [µg/mL] | MIC [5] [µg/mL] | MIC [6] [µg/mL] | MIC [7] [µg/mL] | MIC [8] [µg/mL] | MIC [9] [µg/mL] | MIC [10] [µg/mL] | MIC [11] [µg/mL] | IC50 (DNA gyrase subunit A [12]) [µM] | IC50 (DNA gyrase subunit A [13]) [µM]
1 | CO[C@H]1/C=C/O[C@@]2(C)Oc3c(C)c(O)c4c(O)c(c(/C=N/N5CCN(C)CC5)c(O)c4c3C2=O)NC(=O)/C(C)=C\C=C\[C@H](C)[C@H](O)[C@@H](C)[C@@H](O)[C@@H](C)[C@H](OC(C)=O)[C@@H]1C [RIFAMPIN] | 0.008 (≈ 0.00972 µM) | 64 (≈ 77.8 µM) | 0.004 (≈ 0.00486 µM) | 0.03 (≈ 0.0365 µM) | 0.004 (≈ 0.00486 µM) | 0.002 (≈ 0.00243 µM) | 8 (≈ 9.72 µM) | 8 (≈ 9.72 µM) | 8 (≈ 9.72 µM) | 64 (≈ 77.8 µM) | 16 (≈ 19.4 µM) | – | –
2 | NNC(=O)c1ccncc1 [ISONIAZID] | 0.125 (≈ 0.911 µM) | 4 (≈ 29.2 µM) | 0.03 (≈ 0.219 µM) | 0.03 (≈ 0.219 µM) | 0.03 (≈ 0.219 µM) | > 8 | 1 (≈ 7.29 µM) | 1 (≈ 7.29 µM) | 2 (≈ 14.6 µM) | 2 (≈ 14.6 µM) | 2 (≈ 14.6 µM) | – | –
3 | COc1c(N2CC[C@@H](C(C)(C)N)C2)c(F)cc2c(=O)c3c(=O)[nH]sc3n(C3CC3)c12 | 0.25 (≈ 0.578 µM) | 0.06 (≈ 0.139 µM) | 0.125 (≈ 0.289 µM) | 0.25 (≈ 0.578 µM) | 1 (≈ 2.31 µM) | 0.06 (≈ 0.139 µM) | 0.5 (≈ 1.16 µM) | 1 (≈ 2.31 µM) | 0.125 (≈ 0.289 µM) | 0.03 (≈ 0.0694 µM) | 0.03 (≈ 0.0694 µM) | 4.6 | 7.9
4 | C[C@H]1COc2c(N3CCN(C)CC3)c(F)cc3c(=O)c(C(=O)O)cn1c23 [LEVOFLOXACIN] | – | – | – | – | – | – | – | – | – | – | – | > 300 | > 300
5 | COc1c(N2C[C@@H]3CCCN[C@@H]3C2)c(F)cc2c(=O)c(C(=O)O)cn(C3CC3)c12 [MOXIFLOXACIN] | 0.06 (≈ 0.149 µM) | 0.06 (≈ 0.149 µM) | > 8 | 4 (≈ 9.96 µM) | 8 (≈ 19.9 µM) | 0.06 (≈ 0.149 µM) | 1 (≈ 2.49 µM) | 2 (≈ 4.98 µM) | 1 (≈ 2.49 µM) | 0.03 (≈ 0.0747 µM) | 0.03 (≈ 0.0747 µM) | – | –
6 | COc1c(N2CCNC(C)C2)c(F)cc2c(=O)c(C(=O)O)cn(C3CC3)c12 (stereo unspecified) [GATIFLOXACIN] | – | – | – | – | – | – | – | – | – | – | – | 28 | 44
7 | CN[C@@H]1[C@H](O[C@H]2[C@H](O[C@H]3[C@H](O)[C@@H](O)[C@H](N=C(N)N)[C@@H](O)[C@@H]3N=C(N)N)O[C@@H](C)[C@]2(O)C=O)O[C@@H](CO)[C@H](O)[C@H]1O [STREPTOMYCIN] | – | 32 (≈ 55 µM) | – | – | – | – | – | – | – | – | – | – | –
